Measurements from ChEMBL document CHEMBL1914398, “Synthesis and evaluation of novel N-fluoropyridyl derivatives of tropane as potential PET imaging agents for the dopamine transporter” (Bioorg Med Chem Lett, 2011).

Columns and labels:
[1] = target: Sodium-dependent dopamine transporter (Homo sapiens, UniProt Q01959); test: Displacement of [125I]-IPT from DAT transfected in pig LLC-PK1 cells by radioligand competition binding assay; format: cell-based
[2] = target: Sodium-dependent serotonin transporter (Homo sapiens, UniProt P31645); test: Displacement of [125I]-IDAM from SERT transfected in pig LLC-PK1 cells by radioligand competition binding assay; format: cell-based
[3] = target: Sodium-dependent noradrenaline transporter (Homo sapiens, UniProt P23975); test: Displacement of [125I]-INXT from NET transfected in pig LLC-PK1 cells by radioligand competition binding assay; format: cell-based
[4] = Selectivity ratio of Ki for SERT to Ki for DAT
[5] = Selectivity ratio of Ki for NET to Ki for DAT
[6] = tested on: Brain; test: Drug uptake in Sprague-Dawley rat brain at 25 uCi, iv after 2 mins by gamma counter; format: ADME, organism-based; conditions: in vivo
In short: (§1)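 Normal male Sprague-Dawley rats were given 25 µCi of the 18F-tracer via the femoral vein. Rats (n = 5 per time point) were sacrificed at 2, 60, 120 or 180 min post-injection. Brain regions were dissected and weighed, and radioactivity was gamma-counted. Values are %ID/g, calculated against diluted aliquots of the injected dose, as mean ± S.D.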

[7] = tested on: Brain; test: Drug uptake in Sprague-Dawley rat brain at 25 uCi, iv after 60 mins by gamma counter; format: ADME, organism-based; conditions: in vivo, 1 h; in short: as §1
[8] = tested on: Brain; test: Drug uptake in Sprague-Dawley rat brain at 25 uCi, iv after 120 mins by gamma counter; format: ADME, organism-based; conditions: in vivo, 2 h; in short: as §1
[9] = tested on: Brain; test: Drug uptake in Sprague-Dawley rat brain at 25 uCi, iv after 180 mins by gamma counter; format: ADME, organism-based; conditions: in vivo, 3 h; in short: as §1
[10] = tested on: Cerebellum; test: Drug uptake in Sprague-Dawley rat cerebellum at 25 uCi, iv after 2 mins by gamma counter; format: ADME, organism-based; conditions: in vivo; in short: as §1
[11] = tested on: Cerebellum; test: Drug uptake in Sprague-Dawley rat cerebellum at 25 uCi, iv after 60 mins by gamma counter; format: ADME, organism-based; conditions: in vivo, 1 h; in short: as §1
[12] = tested on: Cerebellum; test: Drug uptake in Sprague-Dawley rat cerebellum at 25 uCi, iv after 120 mins by gamma counter; format: ADME, organism-based; conditions: in vivo, 2 h; in short: as §1
[13] = tested on: Cerebellum; test: Drug uptake in Sprague-Dawley rat cerebellum at 25 uCi, iv after 180 mins by gamma counter; format: ADME, organism-based; conditions: in vivo, 3 h; in short: as §1
[14] = tested on: Striatum; test: Drug uptake in Sprague-Dawley rat striatum at 25 uCi, iv after 2 mins by gamma counter; format: ADME, organism-based; conditions: in vivo; in short: as §1
[15] = tested on: Striatum; test: Drug uptake in Sprague-Dawley rat striatum at 25 uCi, iv after 60 mins by gamma counter; format: ADME, organism-based; conditions: in vivo, 1 h; in short: as §1
[16] = tested on: Striatum; test: Drug uptake in Sprague-Dawley rat striatum at 25 uCi, iv after 120 mins by gamma counter; format: ADME, organism-based; conditions: in vivo, 2 h; in short: as §1
[17] = tested on: Striatum; test: Drug uptake in Sprague-Dawley rat striatum at 25 uCi, iv after 180 mins by gamma counter; format: ADME, organism-based; conditions: in vivo, 3 h; in short: as §1
[18] = tested on: Hippocampus; test: Drug uptake in Sprague-Dawley rat hippocampus at 25 uCi, iv after 2 mins by gamma counter; format: ADME, organism-based; conditions: in vivo; in short: as §1
[19] = tested on: Hippocampus; test: Drug uptake in Sprague-Dawley rat hippocampus at 25 uCi, iv after 60 mins by gamma counter; format: ADME, organism-based; conditions: in vivo, 1 h; in short: as §1
[20] = tested on: Hippocampus; test: Drug uptake in Sprague-Dawley rat hippocampus at 25 uCi, iv after 120 mins by gamma counter; format: ADME, organism-based; conditions: in vivo, 2 h; in short: as §1
[21] = tested on: Hippocampus; test: Drug uptake in Sprague-Dawley rat hippocampus at 25 uCi, iv after 180 mins by gamma counter; format: ADME, organism-based; conditions: in vivo, 3 h; in short: as §1
[22] = tested on: Cortex; test: Drug uptake in Sprague-Dawley rat cortex at 25 uCi, iv after 2 mins by gamma counter; format: ADME, organism-based; conditions: in vivo; in short: as §1
[23] = tested on: Cortex; test: Drug uptake in Sprague-Dawley rat cortex at 25 uCi, iv after 60 mins by gamma counter; format: ADME, organism-based; conditions: in vivo, 1 h; in short: as §1
[24] = tested on: Cortex; test: Drug uptake in Sprague-Dawley rat cortex at 25 uCi, iv after 120 mins by gamma counter; format: ADME, organism-based; conditions: in vivo, 2 h; in short: as §1
[25] = tested on: Cortex; test: Drug uptake in Sprague-Dawley rat cortex at 25 uCi, iv after 180 mins by gamma counter; format: ADME, organism-based; conditions: in vivo, 3 h; in short: as §1
[26] = tested on: Hypothalamus; test: Drug uptake in Sprague-Dawley rat hypothalamus at 25 uCi, iv after 2 mins by gamma counter; format: ADME, organism-based; conditions: in vivo; in short: as §1
[27] = tested on: Hypothalamus; test: Drug uptake in Sprague-Dawley rat hypothalamus at 25 uCi, iv after 60 mins by gamma counter; format: ADME, organism-based; conditions: in vivo, 1 h; in short: as §1
[28] = tested on: Hypothalamus; test: Drug uptake in Sprague-Dawley rat hypothalamus at 25 uCi, iv after 120 mins by gamma counter; format: ADME, organism-based; conditions: in vivo, 2 h; in short: as §1
[29] = tested on: Hypothalamus; test: Drug uptake in Sprague-Dawley rat hypothalamus at 25 uCi, iv after 180 mins by gamma counter; format: ADME, organism-based; conditions: in vivo, 3 h; in short: as §1
[30] = tested on: Nucleic Acid; test: Ratio of drug uptake in striatum to cerebellum in Sprague-Dawley rat at 25 uCi, iv after 2 mins; format: ADME, organism-based; conditions: in vivo
In short: (§2)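 Region-to-cerebellum uptake ratios were calculated from %ID/g values (n = 5 rats per time point). These came from normal male Sprague-Dawley rats given 25 µCi of the 18F-tracer through the femoral vein and dissected at 2, 60, 120 or 180 min. Tissue was gamma-counted, and cerebellum served as the non-target background region.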

[31] = tested on: Nucleic Acid; test: Ratio of drug uptake in striatum to cerebellum in Sprague-Dawley rat at 25 uCi, iv after 60 mins; format: ADME, organism-based; conditions: in vivo, 1 h; in short: as §2
[32] = tested on: Nucleic Acid; test: Ratio of drug uptake in striatum to cerebellum in Sprague-Dawley rat at 25 uCi, iv after 120 mins; format: ADME, organism-based; conditions: in vivo, 2 h; in short: as §2
[33] = tested on: Nucleic Acid; test: Ratio of drug uptake in striatum to cerebellum in Sprague-Dawley rat at 25 uCi, iv after 180 mins; format: ADME, organism-based; conditions: in vivo, 3 h; in short: as §2
[34] = tested on: Nucleic Acid; test: Ratio of drug uptake in hippocampus to cerebellum in Sprague-Dawley rat at 25 uCi, iv after 2 mins; format: ADME, organism-based; conditions: in vivo; in short: as §2
[35] = tested on: Nucleic Acid; test: Ratio of drug uptake in hippocampus to cerebellum in Sprague-Dawley rat at 25 uCi, iv after 60 mins; format: ADME, organism-based; conditions: in vivo, 1 h; in short: as §2
[36] = tested on: Nucleic Acid; test: Ratio of drug uptake in hippocampus to cerebellum in Sprague-Dawley rat at 25 uCi, iv after 120 mins; format: ADME, organism-based; conditions: in vivo, 2 h; in short: as §2
[37] = tested on: Nucleic Acid; test: Ratio of drug uptake in hippocampus to cerebellum in Sprague-Dawley rat at 25 uCi, iv after 180 mins; format: ADME, organism-based; conditions: in vivo, 3 h; in short: as §2
[38] = tested on: Nucleic Acid; test: Ratio of drug uptake in cortex to cerebellum in Sprague-Dawley rat at 25 uCi, iv after 2 mins; format: ADME, organism-based; conditions: in vivo; in short: as §2
[39] = tested on: Nucleic Acid; test: Ratio of drug uptake in cortex to cerebellum in Sprague-Dawley rat at 25 uCi, iv after 60 mins; format: ADME, organism-based; conditions: in vivo, 1 h; in short: as §2
[40] = tested on: Nucleic Acid; test: Ratio of drug uptake in cortex to cerebellum in Sprague-Dawley rat at 25 uCi, iv after 120 mins; format: ADME, organism-based; conditions: in vivo, 2 h; in short: as §2
[41] = tested on: Nucleic Acid; test: Ratio of drug uptake in cortex to cerebellum in Sprague-Dawley rat at 25 uCi, iv after 180 mins; format: ADME, organism-based; conditions: in vivo, 3 h; in short: as §2
[42] = tested on: Nucleic Acid; test: Ratio of drug uptake in hypothalamus to cerebellum in Sprague-Dawley rat at 25 uCi, iv after 2 mins; format: ADME, organism-based; conditions: in vivo; in short: as §2
[43] = tested on: Nucleic Acid; test: Ratio of drug uptake in hypothalamus to cerebellum in Sprague-Dawley rat at 25 uCi, iv after 60 mins; format: ADME, organism-based; conditions: in vivo, 1 h; in short: as §2
[44] = tested on: Nucleic Acid; test: Ratio of drug uptake in hypothalamus to cerebellum in Sprague-Dawley rat at 25 uCi, iv after 120 mins; format: ADME, organism-based; conditions: in vivo, 2 h; in short: as §2
[45] = tested on: Nucleic Acid; test: Ratio of drug uptake in hypothalamus to cerebellum in Sprague-Dawley rat at 25 uCi, iv after 180 mins; format: ADME, organism-based; conditions: in vivo, 3 h; in short: as §2
[46] = tested on: Striatum; test: Drug uptake in Sprague-Dawley rat striatum at 2.5 mCi, iv after 60 mins post injection measured by autoradiographic technique; format: ADME, organism-based; conditions: in vivo, 1 h
In short: (§3)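 For ex vivo autoradiography, normal Sprague-Dawley rats received 2.5 mCi of the 18F-tracer intravenously and were sacrificed at 60 min post-injection. Brains were removed immediately, frozen and sectioned. Dried sections were exposed to film overnight in an autoradiographic cassette to map regional radioactivity.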

[47] = Drug uptake in Sprague-Dawley rat caudate at 2.5 mCi, iv after 60 mins post injection measured by autoradiographic technique; format: ADME, organism-based, Caudate nucleus; conditions: in vivo, 1 h; in short: as §3
[48] = Drug uptake in Sprague-Dawley rat putamen at 2.5 mCi, iv after 60 mins post injection measured by autoradiographic technique; format: ADME, organism-based; conditions: in vivo, 1 h; in short: as §3
[49] = tested on: Cortex; test: Drug uptake in Sprague-Dawley rat cortex at 2.5 mCi, iv after 60 mins post injection measured by autoradiographic technique; format: ADME, organism-based; conditions: in vivo, 1 h; in short: as §3
[50] = Lipophilicity, log P of the compound; format: physicochemical; conditions: octanol/water

Sequence of Sodium-dependent noradrenaline transporter (P23975 whole entry): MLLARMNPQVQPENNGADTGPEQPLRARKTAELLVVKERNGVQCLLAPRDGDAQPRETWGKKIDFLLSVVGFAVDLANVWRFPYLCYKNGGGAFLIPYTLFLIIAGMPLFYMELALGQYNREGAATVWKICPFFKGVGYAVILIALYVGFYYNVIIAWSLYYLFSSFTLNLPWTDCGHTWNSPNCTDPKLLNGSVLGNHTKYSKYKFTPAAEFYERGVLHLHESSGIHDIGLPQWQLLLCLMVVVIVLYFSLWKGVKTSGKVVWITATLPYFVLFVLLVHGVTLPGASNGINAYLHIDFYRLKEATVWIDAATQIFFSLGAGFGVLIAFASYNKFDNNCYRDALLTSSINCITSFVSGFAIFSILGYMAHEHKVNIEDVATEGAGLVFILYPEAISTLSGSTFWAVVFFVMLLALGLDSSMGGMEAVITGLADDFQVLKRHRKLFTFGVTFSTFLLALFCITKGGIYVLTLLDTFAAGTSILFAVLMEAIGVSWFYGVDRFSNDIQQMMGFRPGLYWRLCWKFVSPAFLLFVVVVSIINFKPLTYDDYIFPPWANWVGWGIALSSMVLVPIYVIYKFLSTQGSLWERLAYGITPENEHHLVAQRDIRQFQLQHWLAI
Sequence of Sodium-dependent serotonin transporter (P31645 whole entry): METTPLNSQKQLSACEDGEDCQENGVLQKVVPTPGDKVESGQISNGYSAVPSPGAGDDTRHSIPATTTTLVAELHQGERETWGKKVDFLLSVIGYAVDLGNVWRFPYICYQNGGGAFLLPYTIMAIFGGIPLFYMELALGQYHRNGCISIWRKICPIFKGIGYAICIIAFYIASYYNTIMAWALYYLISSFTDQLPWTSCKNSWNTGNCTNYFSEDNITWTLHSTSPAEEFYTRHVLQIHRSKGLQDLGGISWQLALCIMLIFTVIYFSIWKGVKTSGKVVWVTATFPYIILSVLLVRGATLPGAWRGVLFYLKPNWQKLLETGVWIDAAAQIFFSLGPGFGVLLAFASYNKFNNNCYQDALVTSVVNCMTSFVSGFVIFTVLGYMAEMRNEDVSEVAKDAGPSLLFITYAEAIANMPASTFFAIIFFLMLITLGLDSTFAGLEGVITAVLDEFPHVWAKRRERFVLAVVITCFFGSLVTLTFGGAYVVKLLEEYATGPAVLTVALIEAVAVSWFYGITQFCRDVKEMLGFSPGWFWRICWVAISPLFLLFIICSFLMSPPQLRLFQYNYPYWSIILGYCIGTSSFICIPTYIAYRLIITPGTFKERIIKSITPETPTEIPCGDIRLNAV
Sequence of Sodium-dependent dopamine transporter (Q01959 whole entry): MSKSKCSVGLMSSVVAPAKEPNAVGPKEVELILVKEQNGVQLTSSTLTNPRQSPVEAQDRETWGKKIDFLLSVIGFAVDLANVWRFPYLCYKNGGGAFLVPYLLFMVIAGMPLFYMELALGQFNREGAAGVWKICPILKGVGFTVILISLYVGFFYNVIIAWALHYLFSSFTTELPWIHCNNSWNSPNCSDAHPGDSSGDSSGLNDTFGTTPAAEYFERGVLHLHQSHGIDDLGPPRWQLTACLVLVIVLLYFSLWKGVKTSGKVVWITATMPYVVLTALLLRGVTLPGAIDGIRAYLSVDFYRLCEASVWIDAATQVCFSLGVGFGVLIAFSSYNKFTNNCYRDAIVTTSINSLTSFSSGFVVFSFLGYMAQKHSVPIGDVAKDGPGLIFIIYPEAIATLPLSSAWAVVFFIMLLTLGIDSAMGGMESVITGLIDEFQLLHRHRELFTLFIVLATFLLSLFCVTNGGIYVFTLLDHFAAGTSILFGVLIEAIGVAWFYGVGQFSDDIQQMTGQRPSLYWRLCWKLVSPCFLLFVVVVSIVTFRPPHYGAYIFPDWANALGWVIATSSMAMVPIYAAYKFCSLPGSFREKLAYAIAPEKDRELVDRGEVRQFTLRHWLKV

CN1C2CCC1[C@@H](CNc1cccc(F)n1)[C@@H](c1ccc(Cl)cc1)C2 (stereo partly drawn)
Ki [1]: 4.1 nM | Ki [2]: 20.6 nM | Ki [3]: 66.2 nM | Ratio Ki [4]: 5 | Ratio Ki [5]: 16

CN1C2CCC1[C@@H](CNc1ccnc(Br)c1)[C@@H](c1ccc(Cl)cc1)C2 (stereo partly drawn)
Ki [1]: 7.9 nM | Ki [2]: 11 nM | Ki [3]: 27.7 nM | Ratio Ki [4]: 1.4 | Ratio Ki [5]: 3.5

CN1C2CCC1[C@@H](CNc1cccc(Br)n1)[C@@H](c1ccc(Cl)cc1)C2 (stereo partly drawn)
Ki [1]: 5.6 nM | Ki [2]: 7.4 nM | Ki [3]: 29.1 nM | Ratio Ki [4]: 1.3 | Ratio Ki [5]: 5.2

COC(=O)[C@H]1[C@@H](c2ccc(F)cc2)C[C@H]2CC[C@H]1N2C
Ki [2]: 181 nM | Ki [3]: 635 nM

CN1C2CCC1[C@@H](CN(C(=O)OC(C)(C)C)c1cccc([18F])n1)[C@@H](c1ccc(Cl)cc1)C2 (stereo partly drawn)
Drug uptake [6]: 0.4 % ID/g | Drug uptake [7]: 0.26 % ID/g | Drug uptake [8]: 0.07 % ID/g | Drug uptake [9]: 0.04 % ID/g | Drug uptake [10]: 0.49 % ID/g | Drug uptake [11]: 0.23 % ID/g | Drug uptake [12]: 0.05 % ID/g | Drug uptake [13]: 0.03 % ID/g | Drug uptake [14]: 0.4 % ID/g | Drug uptake [15]: 0.47 % ID/g | Drug uptake [16]: 0.12 % ID/g | Drug uptake [17]: 0.09 % ID/g | Drug uptake [18]: 0.36 % ID/g | Drug uptake [19]: 0.28 % ID/g | Drug uptake [20]: 0.08 % ID/g | Drug uptake [21]: 0.05 % ID/g | Drug uptake [22]: 0.45 % ID/g | Drug uptake [23]: 0.28 % ID/g | Drug uptake [24]: 0.07 % ID/g | Drug uptake [25]: 0.03 % ID/g | Drug uptake [26]: 0.4 % ID/g | Drug uptake [27]: 0.29 % ID/g | Drug uptake [28]: 0.06 % ID/g | Drug uptake [29]: 0.04 % ID/g | Ratio [30]: 0.82 | Ratio [31]: 2.02 | Ratio [32]: 2.54 | Ratio [33]: 3.14 | Ratio [34]: 0.72 | Ratio [35]: 1.21 | Ratio [36]: 1.61 | Ratio [37]: 1.81 | Ratio [38]: 0.91 | Ratio [39]: 1.21 | Ratio [40]: 1.4 | Ratio [41]: 0.96 | Ratio [42]: 0.81 | Ratio [43]: 1.24 | Ratio [44]: 1.31 | Ratio [45]: 1.51 | Drug uptake [46]: Active | Drug uptake [47]: Active | Drug uptake [48]: Active | Drug uptake [49]: Active | logP [50]: 1.88

COC(=O)[C@@H]1C2CCC(C[C@@H]1c1ccc(Br)cc1)N2C (stereo partly drawn)
Ki [1]: 3.5 nM
